# Compound activity (PubChem)
# PREPL inhibitor: PREPL enzyme inhibitors, primary screen, biochemical, fluorescence polarization | recombinant PREPL, fluorescence polarization activity-based probe | 320,000 compounds, 0.68% hits | inhibition, % at 5.96 µM | Prolyl endopeptidase-like (Homo sapiens), Q4J6C6; in the data active means inhibition above about 43%;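 further: 0% = enzyme with DMSO and 100% = wells lacking enzyme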
# ALR inh: inhibitors of human ALR sulfhydryl oxidase, primary screen, biochemical, H2O2 detection, HRP-luminol luminescence, single point; inhibition, % (no concentration beside the values); AID 485317, 2010; purified ALR, DTT oxidation; 290,000 compounds, 3.8% hits;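 active means mean replicate inhibition above about 79%, with every replicate also reaching it, limit read from the data; inconclusive means only one of the two criteria met; inactive means mean below limit and not every replicate reaching it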
# RBBP9 inh: human RBBP9 inhibitors, primary screen, biochemical, fluorescence polarization, FP-Rh probe, HTS; Serine hydrolase RBBP9 (Homo sapiens), O75884; recombinant RBBP9; inhibition, % at 7.94 µM; 220,000 compounds, 0.2% hits;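 active means inhibition above the campaign mean of all tested compounds plus 3 SD, cut at about 14% in these data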;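 further: plate controls were DMSO wells with RBBP9 for no effect and wells lacking RBBP9 protein for full effect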
# Target sequence (O75884 whole entry, looked up): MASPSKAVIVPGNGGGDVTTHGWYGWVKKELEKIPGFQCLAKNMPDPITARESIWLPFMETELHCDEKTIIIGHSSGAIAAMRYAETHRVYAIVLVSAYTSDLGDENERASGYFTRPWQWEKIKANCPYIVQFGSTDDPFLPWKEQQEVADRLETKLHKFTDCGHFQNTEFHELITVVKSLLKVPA
#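 Measured by – fluorescence polarization · Test system – RBBP9 protein · Input – 2.5 µM RBBP9 dispensing solution, before mixing · Measure – percent inhibition from mP, scaled between DMSO and no-protein wells · Benchmarks – DMSO-treated enzyme wells and wells lacking RBBP9 · Times – preincubation 30 min plus labeling 45 min at 25 °C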
# Rin1-Abl PPI inh: inhibitors of Rin1-Abl protein binding, primary screen, biochemical, TR-FRET; Tyrosine-protein kinase ABL1 (Homo sapiens) + Ras and Rab interactor 1 (Homo sapiens), …; inhibition, % at 7.35 µM; 360,000 compounds, 0.4% hits; in the data active means inhibition above about 5%, passing the limit was not always enough
# UBC9 SUMO inh: inhibitors of in vitro SUMOylation cascade, primary screen, biochemical, HTRF, uHTS | inhibition, % at 35 µM | HTRF SUMOylation assay, SAE1/SAE2 + UBC9 | 290,000 compounds, 0.36% hits; in the data active means inhibition above about 50%, passing the limit was not always enough; inconclusive means no clear call, values can overlap the other calls
# Target sequence (P63279 whole entry, looked up): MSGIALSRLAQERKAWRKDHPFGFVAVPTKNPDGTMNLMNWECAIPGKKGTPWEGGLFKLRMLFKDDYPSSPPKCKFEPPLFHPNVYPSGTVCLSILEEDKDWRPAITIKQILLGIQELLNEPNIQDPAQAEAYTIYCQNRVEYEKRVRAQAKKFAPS
# UBC13 polyUb: UBC13 polyubiquitin chain formation inhibitors, primary screen, biochemical, TR-FRET, uHTS; AID 485273, 2010; 330,000 compounds, 0.47% hits; inhibition, % at 20 µM; in the data active means inhibition above about 45%, passing the limit was not always enough; inconclusive means no clear call, values can overlap the other calls
# Target sequence (P61088 whole entry, looked up): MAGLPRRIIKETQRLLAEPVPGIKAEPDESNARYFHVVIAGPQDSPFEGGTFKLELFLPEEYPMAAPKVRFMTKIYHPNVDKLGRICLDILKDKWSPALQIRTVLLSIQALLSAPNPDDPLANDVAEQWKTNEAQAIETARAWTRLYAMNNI
# * marks the source's active call; other numbers are inactive results; ? = inconclusive; nt = no result shown. A selection: hits, their analogues and other compounds. The true share with any hit is near 4.3%.
SMILES,PREPL inhibitor,ALR inh,RBBP9 inh,Rin1-Abl PPI inh,UBC9 SUMO inh,UBC13 polyUb
Cc1ccn2c(-c3n[nH]c(=S)n3C)c(C)nc2c1,7.4,95.2*,-6.8,-0.6,21.4,0.8
Cn1ccnc1SCC(=O)Nc1cccc(C(F)(F)F)c1,-4.1,99.5*,-5.1,2.5,9.9,1.7
COc1cc([C@H]2c3[nH]c4ccccc4c3C[C@H]3C(=O)N4[C@@H](c5cc(OC)c(OC)c(OC)c5)c5[nH]c6ccccc6c5C[C@H]4C(=O)N23)cc(OC)c1OC,2.3,0.6,-14.9,-0.6,15.8,-55.0
COc1ccc(/C=C2\C(=O)ON=C2c2ccccc2)cc1,-5.8,97.8*,nt,-0.6,14.4,-1.8
CCc1ccc(NC(=O)CSc2nnc(C)c(=O)n2N)cc1,-3.2,99.0*,nt,3.2,-6.8,-3.4
CC(C)(C)NC(=O)NC(=O)COC(=O)C1CCN(S(=O)(=O)c2cccs2)CC1,8.3,nt,nt,1.5,nt,8.3
Nc1c([N+](=O)[O-])cc2c3c(cccc13)CC2,nt,nt,nt,-5.8,nt,nt
Cc1ccc(CSC(Nc2ccc(F)cc2)=C(C#N)C#N)cc1,-7.0,-7.6,-4.3,0.1,-0.3,-11.2
COc1ccc(NC2=C(C(C)=O)C(c3ccc(OC)cc3)C(C(C)=O)C(C)(O)C2)cc1 (stereo unspecified),4.9,-9.9,0.6,5.1,7.5,6.8
CCCCNC(=O)CC1N=C2c3ccccc3N=C(SCC(=O)Nc3ccc(OC)cc3)N2C1=O (stereo unspecified),29.2,96.2*,-13.2,4.0,-9.0,6.2
Cn1c(N)cc(=O)n(Cc2ccccc2)c1=O,-4.2,99.0*,-5.1,0.6,-15.3,-0.9
Cc1[nH]n2c(=O)cc(-c3ccc([N+](=O)[O-])cc3)nc2c1-c1ccccc1,13.8,89.3*,4.8,-2.9,nt,-31.9
CCCCCC(=O)Nc1ccc2oc(-c3cncc(Br)c3)nc2c1,1.8,-8.1,-9.8,4.3,19.8,6.7
CC(c1n[nH]c(=S)n1-c1ccc(F)cc1)N1CCCCC1 (stereo unspecified),8.9,90.7*,-9.0,5.2,3.5,-22.6
Cc1sc2nc(CSCC(=O)Nc3ccccc3C#N)[nH]c(=O)c2c1C,14.3,98.2*,-2.5,1.6,-0.3,-10.6
CC(C)CCN1C(=O)c2ccc(C(=O)OCC(=O)N(CC(C)C)C3CCS(=O)(=O)C3)cc2C1=O (stereo unspecified),7.3,-6.9,nt,2.1,nt,-0.3
c1ccc2c(-c3ccc4nncn4c3)cncc2c1,nt,nt,nt,-2.1,nt,nt
CCOC(=O)c1sc(-c2ccccc2)cc1N,10.7,-0.2,-4.3,-2.1,6.6,9.1
CCN(CC(=O)NCc1cccs1)C(=O)c1ccc(-c2ccc(F)cc2)o1,13.3,2.3,nt,4.8,nt,-5.1
Cc1ccc(-c2cc(-c3ccccc3[N+](=O)[O-])[nH]n2)c(O)c1,10.5,90.4*,-11.5,1.3,-8.9,0.0
COc1ccc(C2=CC3=C(Br)C(=O)C(C)(O)C(=O)C3=CO2)cc1 (stereo unspecified),7.1,90.2*,nt,1.6,6.6,-12.5
Cc1cc(C)c(O)c(-c2cc(C(=O)Nc3c(C)n(C)n(-c4ccccc4)c3=O)[nH]n2)c1,8.2,98.6*,-1.4,-2.2,23.4,-2.4
COc1ccc2nc(C)cc(N3CCC(C(N)=O)CC3)c2c1,-0.1,4.8,0.0,-4.4,16.9,-13.0
Cc1ccc(C2C(C#N)=C(N)Oc3cc(N)ccc32)cc1 (stereo unspecified),7.3,95.9*,nt,-3.4,-9.6,-2.1
Cc1ccc(-n2c(-c3cnccn3)n[nH]c2=S)cc1,-1.2,88.2*,0.9,2.9,6.0,-8.1
SMILES,PREPL inhibitor,ALR inh,RBBP9 inh,Rin1-Abl PPI inh,UBC9 SUMO inh,UBC13 polyUb
CC(=O)Nc1ccc(SC[C@H](C)CN2CC[C@H](O)CCC2=O)cc1,-0.8,98.4*,nt,1.2,nt,2.4
COc1cc(/C=C2\SC(=S)N(NC(=O)c3ccc(O)cc3)C2=O)ccc1O,-158.6,99.0*,nt,1.1,-6.2,-107.5
COc1cccc(NC(=O)C(=O)NCCC2CCCCN2S(=O)(=O)c2ccccc2)c1 (stereo unspecified),-47.0,-2.8,nt,0.3,nt,2.4
Cc1cccc(C)c1OCC(O)CNC(C)(C)C (stereo unspecified),-15.6,1.2,-7.3,-0.3,6.8,1.7
Cc1ccccc1NCc1ccccc1O,1.9,100.2*,-5.8,1.6,-7.7,1.5
CCCCn1nnnc1NCc1ccc(N(CC)CC)cc1,9.4,99.0*,-4.7,4.3,3.3,-8.9
CC(Cc1cccnc1)NC(=O)c1ccccc1OC1CCN(S(C)(=O)=O)CC1 (stereo unspecified),0.9,3.8,7.2,2.2,1.2,-4.6
COCCN(CCOC)C(=O)c1ccc(CSc2nc3ccccc3s2)cc1,20.6,91.9*,nt,2.1,9.1,-4.8
CCCC(=O)Nc1ccc2oc(-c3cncc(Br)c3)nc2c1,-8.3,nt,-2.3,1.4,52.0*,18.9
Cc1ccc2nc(-c3cccc(S(=O)(=O)N4CC(C)OC(C)C4)c3)cn2c1 (stereo unspecified),14.6,98.1*,nt,1.2,15.3,5.3
COC(=O)CCC(=O)OC1(C)C(=O)C=C2C=C(C3CC3)N(CCc3ccccn3)C=C2C1=O (stereo unspecified),21.9,nt,nt,3.1,6.4,-84.6
CC(=Nc1ccccc1O)c1sc2ccccc2c1O,38.0,92.3*,0.6,-3.2,-8.7,-15.7
NS(=O)(=O)c1ccc(CNC(=O)CNC(=O)c2ccc(F)cc2)cc1,10.6,nt,nt,2.2,26.7,-0.8
COc1ccc(-c2nc(CSCC(=O)N3CCC(C(N)=O)CC3)c(C)o2)cc1OC,5.5,98.6*,1.7,-4.2,-5.2,1.7
CN1CCCC(OC(=O)c2ccccc2F)C1 (stereo unspecified),-6.0,-10.4,nt,1.6,1.2,6.2
COc1cccc(CN2CCNC(=O)C2CC(=O)NCCc2nc(C)c(C)s2)c1OC (stereo unspecified),0.5,13.5,-2.1,1.1,-12.2,-9.8
CCOC(=O)C1(Cc2ccccc2C(F)(F)F)CCN(C2CCN(C(C)C)CC2)CC1,-47.9,nt,-1.9,0.2,7.4,22.2
O=C(O)c1ccc(/C=N/Nc2ccc(S(=O)(=O)N3CCCC3)cc2[N+](=O)[O-])cc1,12.5,-0.1,-5.7,1.9,9.1,-65.5
c1ccc2c(Nc3ccc(N4CCOCC4)cc3)nc(N3CCOCC3)nc2c1,21.2,92.4*,nt,2.1,-6.1,-3.0
Brc1cccc(CNc2nc3ccccc3n2CCN2CCOCC2)c1,34.8,43.6,-2.5,0.4,10.0,-6.1
O=C1OC(c2ccccc2)/C(=C(/O)c2ccccc2)C1=O (stereo unspecified),0.3,92.3*,2.7,-1.4,12.1,-7.5
CCOC(=O)Cc1csc(NC(=O)c2sc3nc4ccc(C)cc4cc3c2N)n1,6.7,98.5*,-5.1,-4.2,7.6,-20.0
Cc1nn(-c2ccccc2)c(Cl)c1/C=N/NC(=O)c1[nH]ncc1Br,7.0,-0.3,nt,-1.5,5.6,3.3
